Results pooled from the literature.
Each line is one published result; the experiments were not run side by side.

COC(=O)C=Cc1ccc(OC(C)=O)c(OC(C)=O)c1  CC50 (HaCaT; cell growth or viability, MTT; 24 h): 201 µM
O=C(O)CCCOc1ccc(F)cc1-c1cc(-c2ccccc2C(F)(F)F)n(-c2ccccc2)n1  NOAEL (general toxicity; rat; intravenous, 25 µg/kg, single dose): ≥ 0.025 mg/kg
CC(C)CC(=O)OC[C@H]1O[C@@](C#N)(c2ccc3c(N)ncnn23)[C@H](O)[C@@H]1O  half-life (metabolic stability; dog, plasma; 5 µM): > 3.1 h
CC(=O)c1c(C)c2cnc(Nc3ccc(C4CCN(CCS(C)(=O)=O)CC4)cn3)nc2n(C2CCCC2)c1=O  half-life (metabolic stability; dog, liver S9): 1.72 h
Cc1ncc2n1-c1ccc(Cl)cc1C(c1ccccc1F)=NC2  half-life (metabolic stability; dog, hepatocytes): 0.616 h
Cc1ccc2cc(N3CCC4(O)C(=O)c5cc(C)c(C)cc5N=C34)ccc2n1 (centres unmarked)  NOAEL (general toxicity; rat; intravenous, multiple doses): ≥ 20 mg/kg
CC(=O)Oc1ccc(C=CC(=O)O)cc1OC(C)=O  CC50 (HaCaT; cell growth or viability, MTT; 24 h): > 250 µM
COc1cc(C2C3=C(COC3=O)N(CCO)c3cc4c(cc32)CCC4)cc(OC)c1OC (centres unmarked)  MTD (general toxicity; female Sprague-Dawley rat; intraperitoneal, single dose): ≥ 400 mg/kg
